pEC50: −log10 of the molar value. Converted amounts (≈) assume the structure as drawn. The source made the active and inactive calls. The calls are words filed in the database; no cut-off is given here.
Key:
[1] = biological target: T1, DNA polymerase (Human herpesvirus 5) (UniProt A6BMM6); assay: Inhibition of HCMV UL54-encoded DNA polymerase at 5 to 7.5 uM after 60 mins; conditions: Human betaherpesvirus 5
T1 sequence (whole entry): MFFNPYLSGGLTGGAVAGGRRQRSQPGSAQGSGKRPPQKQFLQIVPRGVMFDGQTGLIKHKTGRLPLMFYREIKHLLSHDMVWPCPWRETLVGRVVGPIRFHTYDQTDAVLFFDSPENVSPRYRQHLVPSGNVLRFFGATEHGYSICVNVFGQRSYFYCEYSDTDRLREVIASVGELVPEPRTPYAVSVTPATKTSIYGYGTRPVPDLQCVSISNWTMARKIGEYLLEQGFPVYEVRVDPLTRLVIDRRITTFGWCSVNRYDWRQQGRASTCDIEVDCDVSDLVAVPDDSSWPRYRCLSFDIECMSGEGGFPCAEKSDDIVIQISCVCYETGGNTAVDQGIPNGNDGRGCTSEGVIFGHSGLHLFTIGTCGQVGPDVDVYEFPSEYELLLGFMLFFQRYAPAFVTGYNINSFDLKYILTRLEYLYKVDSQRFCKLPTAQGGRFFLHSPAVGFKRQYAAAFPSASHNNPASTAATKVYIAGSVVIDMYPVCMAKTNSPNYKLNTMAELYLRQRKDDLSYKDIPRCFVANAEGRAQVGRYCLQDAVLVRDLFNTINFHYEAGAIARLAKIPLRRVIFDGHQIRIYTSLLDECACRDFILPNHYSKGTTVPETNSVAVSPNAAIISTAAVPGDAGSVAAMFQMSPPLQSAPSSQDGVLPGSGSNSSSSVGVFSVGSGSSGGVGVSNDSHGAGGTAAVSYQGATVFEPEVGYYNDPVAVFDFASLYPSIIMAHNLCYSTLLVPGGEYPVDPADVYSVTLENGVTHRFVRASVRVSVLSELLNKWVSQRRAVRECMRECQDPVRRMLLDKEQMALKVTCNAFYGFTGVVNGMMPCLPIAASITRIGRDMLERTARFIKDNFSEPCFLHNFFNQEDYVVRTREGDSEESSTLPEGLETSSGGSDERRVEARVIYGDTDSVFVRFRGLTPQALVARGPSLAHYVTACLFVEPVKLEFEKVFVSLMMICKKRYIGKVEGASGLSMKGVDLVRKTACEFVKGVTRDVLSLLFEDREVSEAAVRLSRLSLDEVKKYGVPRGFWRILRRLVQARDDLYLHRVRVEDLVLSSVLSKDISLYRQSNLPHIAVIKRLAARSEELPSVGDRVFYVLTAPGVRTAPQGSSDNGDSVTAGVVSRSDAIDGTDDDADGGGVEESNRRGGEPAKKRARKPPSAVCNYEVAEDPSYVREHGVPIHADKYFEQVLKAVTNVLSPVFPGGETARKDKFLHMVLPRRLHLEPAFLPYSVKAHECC

Human betaherpesvirus 5 [2] = assay: Antiviral activity against ganciclovir-resistant HCMV with DNA polymerase mutant in HEL cells assessed as reduction of virus-induced cytopathogenicity; assay type: functional, organism-based; conditions: Human betaherpesvirus 5, HEL
In short: (§1)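 Resistant mutants raised in vitro by serial passage of HCMV AD-169 under rising drug concentrations. Confluent HEL fibroblasts infected at 100 PFU/well for 2 h, then the inoculum was removed. Cells were kept with serial compound concentrations in duplicate for 7 days at 37 °C. After ethanol fixation, cytopathicity was scored microscopically. EC50 is the concentration halving virus-induced cytopathicity.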

Human betaherpesvirus 5 [3] = assay: Antiviral activity against (S)-3-hydroxy-2-phosphonomethoxypropyl cytosine-resistant HCMV with DNA polymerase mutant in HEL cells assessed as reduction of virus-induced cytopathogenicity; assay type: functional, organism-based; conditions: Human betaherpesvirus 5, HEL; in short: as §1
Human betaherpesvirus 5 [4] = assay: Antiviral activity against (S)-3-hydroxy-2-phosphonomethoxypropyl adenine-resistant HCMV with DNA polymerase mutant in HEL cells assessed as reduction of virus-induced cytopathogenicity; assay type: functional, organism-based; conditions: Human betaherpesvirus 5, HEL; in short: as §1
Human betaherpesvirus 5 [5] = assay: Antiviral activity against foscarnet-resistant HCMV with DNA polymerase mutant in HEL cells assessed as reduction of virus-induced cytopathogenicity; assay type: functional, organism-based; conditions: Human betaherpesvirus 5, HEL; in short: as §1
Human betaherpesvirus 5 [6] = assay: Antiviral activity against acyclovir-resistant HCMV with DNA polymerase mutant in HEL cells assessed as reduction of virus-induced cytopathogenicity; assay type: functional, organism-based; conditions: Human betaherpesvirus 5, HEL; in short: as §1
Human betaherpesvirus 5 [7] = assay: Antiviral activity against HCMV 6 with […] mutation in HEL cells assessed as reduction of virus-induced cytopathogenicity; assay type: functional, organism-based; conditions: Human betaherpesvirus 5, HEL
In short: (§2)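 Drug-resistant HCMV clinical isolates from immunocompromised patients, carrying UL97 and/or DNA polymerase mutations. Confluent HEL fibroblasts infected at 100 PFU/well for 2 h, then residual virus was removed. Medium with serial compound concentrations added in duplicate for 7 days at 37 °C. After ethanol fixation, cytopathicity was scored microscopically. EC50 is the concentration reducing cytopathicity by 50%.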

Human betaherpesvirus 5 [8] = assay: Antiviral activity against HCMV 521 with […] and DNA polymerase mutation in HEL cells assessed as reduction of virus-induced cytopathogenicity; assay type: functional, organism-based; conditions: Human betaherpesvirus 5, HEL; in short: as §2
Human betaherpesvirus 5 [9] = assay: Antiviral activity against HCMV 530 with […] and DNA polymerase mutation in HEL cells assessed as reduction of virus-induced cytopathogenicity; assay type: functional, organism-based; conditions: Human betaherpesvirus 5, HEL; in short: as §2
Human betaherpesvirus 5 [10] = assay: Antiviral activity against HCMV Davis in HEL cells assessed as reduction of virus-induced cytopathogenicity after 7 days; assay type: functional, organism-based; conditions: Human betaherpesvirus 5, Davis, 168 h
In short: (§3)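 Confluent HEL fibroblasts were infected with strain AD-169 or Davis at 100 PFU/well. After 2 h, residual virus was removed and medium with serial compound concentrations was added, in duplicate. Plates were held 7 days at 37 °C, fixed with ethanol, and scored microscopically for virus-induced cytopathicity. EC50 is the concentration reducing cytopathicity by 50%.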

Human betaherpesvirus 5 [11] = assay: Antiviral activity against HCMV AD169 in HEL cells assessed as reduction of virus-induced cytopathogenicity after 7 days; assay type: functional, organism-based; conditions: Human betaherpesvirus 5, AD169, HEL, 168 h; in short: as §3
[12] = Cytotoxicity against HEL cells assessed as alteration in cell morphology after 3 days; assay type: cell-based; conditions: human
In short: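 Minimum cytotoxic concentration: the lowest compound concentration causing a microscopically detectable alteration of HEL cell morphology.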

Human betaherpesvirus 5 [13] = assay: Antiviral activity against HCMV in HEL cells assessed as reduction of virus-induced cytopathogenicity administered at 56 hrs post infection; assay type: functional, organism-based
In short: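 Time-of-addition: confluent HEL cultures were infected with about 100 PFU/well of HCMV Davis. Compound dilutions were added at 0 h or at later time points post infection, with one plate set per time point. Seven days after infection, plates were ethanol-fixed and Giemsa-stained. Antiviral effect was scored microscopically and EC50 calculated.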

[14] = Cytotoxicity against HEL cells assessed as reduction in cell growth after 3 days; assay type: cell-based; conditions: human
In short: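 HEL cells were seeded at 5 × 10³ cells/well and allowed to proliferate for 24 h. Compound-containing medium was then added at several concentrations for 3 days at 37 °C. Cells were counted with a Coulter counter. CC50, the concentration reducing cell growth by 50% versus untreated controls, was read from plots of cell number (% of control) against concentration.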

Human betaherpesvirus 5 [15] = assay: Inhibition of immediate early antigen expression in HCMV Davis in HEL cells at 48 hrs post infection by flow cytometry; assay type: functional, organism-based
In short: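 HEL cells were infected with HCMV Davis, with compound dilutions added at infection and incubation at 37 °C. Cells were acetone-fixed at 4 °C, resuspended in PBS with 5% gelatin, and stained at 37 °C with a mAb against IE proteins 1 and 2. A fluorescein-labelled rabbit anti-mouse IgG was applied for 30 min, cells were fixed in 0.5% formaldehyde and analysed by flow cytometry. Background fluorescence of uninfected cells was subtracted.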

Murid betaherpesvirus 1 = assay: Antiviral activity against MCMV in mouse C127I cells assessed as reduction of virus-induced cytopathogenicity after 7 days; assay type: functional, organism-based; conditions: Murid betaherpesvirus 1, C127I, 168 h
In short: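 MCMV Smith strain on confluent C127I cells, run as the HCMV assay: 100 PFU/well for 2 h, inoculum removed, then serial compound concentrations in duplicate for 7 days at 37 °C. Cytopathicity was scored microscopically after ethanol fixation. EC50 is the concentration reducing virus-induced cytopathicity by 50%.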

Human alphaherpesvirus 3 [16] = assay: Antiviral activity against wild-type VZV in HEL cells after 5 days by plaque reduction assay; assay type: functional, organism-based; conditions: Human alphaherpesvirus 3, HEL, 120 h
In short: (§4)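 Plaque reduction on confluent HEL monolayers infected with 20 PFU/well of cell-associated VZV. After 2 h, inoculum was replaced by compound dilutions in duplicate, with infected-untreated controls. After 5 days, cells were fixed and Giemsa-stained and plaques counted. EC50 is the concentration reducing plaque formation by 50% versus untreated control.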

Human alphaherpesvirus 1 = assay: Antiviral activity against HSV1; assay type: functional, organism-based
Human alphaherpesvirus 2 = assay: Antiviral activity against HSV2; assay type: functional, organism-based
Human alphaherpesvirus 3 [17] = assay: Antiviral activity against thymidine-kinase deficient VZV in HEL cells after 5 days by plaque reduction assay; assay type: functional, organism-based; conditions: Human alphaherpesvirus 3, HEL, 120 h; in short: as §4
Vaccinia virus = assay: Antiviral activity against vaccinia virus; assay type: functional, organism-based; conditions: Orthopoxvirus vaccinia

Structure (SMILES) | EC50 (Human betaherpesvirus 5 [2]) | EC50 (Human betaherpesvirus 5 [3]) | EC50 (Human betaherpesvirus 5 [4]) | EC50 (Human betaherpesvirus 5 [5]) | EC50 (Human betaherpesvirus 5 [6]) | EC50 (Human betaherpesvirus 5 [7]) | EC50 (Human betaherpesvirus 5 [8]) | EC50 (Human betaherpesvirus 5 [9]) | pEC50 (Human betaherpesvirus 5 [10]) | pEC50 (Human betaherpesvirus 5 [11]) | MCC at 72 h [12] | Activity (Human betaherpesvirus 5 [13]) | CC50 at 72 h [14] | pEC50 (Murid betaherpesvirus 1) | pEC50 (Human alphaherpesvirus 3 [16]) | Activity (Human alphaherpesvirus 1) | Activity (Human alphaherpesvirus 2) | pEC50 (Human alphaherpesvirus 3 [17]) | Activity (Vaccinia virus) | other results
O=C(O)P(=O)(O)O [FOSCARNET] | 17 µg/mL (≈ 135 µM) | 14 µg/mL (≈ 111 µM) | 35 µg/mL (≈ 278 µM) | 135 µg/mL (≈ 1070 µM) | 37 µg/mL (≈ 294 µM) | 34 µg/mL (≈ 270 µM) | 29 µg/mL (≈ 230 µM) | 31 µg/mL (≈ 246 µM) | – | – | – | – | – | – | – | – | – | – | – | Activity [1]: Active
Cc1cn([C@@H]2O[C@H](CO[Si](C)(C)C(C)(C)C)[C@@]3(OS(=O)(=O)C=C3NC(=O)NC(=O)c3ccccc3)[C@H]2O[Si](C)(C)C(C)(C)C)c(=O)n(C)c1=O | – | – | – | – | – | – | – | – | 5.62 | 4.96 | ≥ 80 µM | inactive | > 200 µM | – | – | – | – | – | – | –
Cc1cn([C@@H]2O[C@H](CO[Si](C)(C)C(C)(C)C(C)C)[C@@]3(OS(=O)(=O)C=C3NC(=O)NC(=O)c3ccccc3)[C@H]2O[Si](C)(C)C(C)(C)C)c(=O)n(C)c1=O | 0.9 µg/mL (≈ 1.16 µM) | 1 µg/mL (≈ 1.28 µM) | 3.1 µg/mL (≈ 3.98 µM) | 0.78 µg/mL (≈ 1 µM) | 1.1 µg/mL (≈ 1.41 µM) | 0.86 µg/mL (≈ 1.1 µM) | 0.67 µg/mL (≈ 0.86 µM) | 1.3 µg/mL (≈ 1.67 µM) | 5.85 | 5.96 | ≥ 100 µM | inactive | > 50 µM | 6.18 | 4.96 | inactive | inactive | 4.96 | inactive | Activity (Human betaherpesvirus 5 [15]): inactive
Cc1cn([C@@H]2O[C@H](CO[Si](C)(C)C(C)(C)C(C)C)[C@@]3(OS(=O)(=O)C=C3NC(=O)NC(=O)c3ccccc3)[C@H]2O[Si](C)(C)C(C)(C)C(C)C)c(=O)n(C)c1=O | 3.3 µg/mL (≈ 4.09 µM) | 2.6 µg/mL (≈ 3.22 µM) | 5.6 µg/mL (≈ 6.94 µM) | 2.7 µg/mL (≈ 3.35 µM) | 2.7 µg/mL (≈ 3.35 µM) | 5.5 µg/mL (≈ 6.81 µM) | 2.9 µg/mL (≈ 3.59 µM) | 5.7 µg/mL (≈ 7.06 µM) | 5.82 | 5.92 | ≥ 100 µM | inactive | > 50 µM | 6.27 | 4.96 | inactive | inactive | 4.96 | inactive | –

Source: ChEMBL document CHEMBL1140035, “4"-Benzoylureido-TSAO derivatives as potent and selective non-nucleoside HCMV inhibitors. Structure-activity relationship and mechanism of antiviral action” (J Med Chem, 2008)
